This is a sample that favours compounds with a hit; in the whole collection about 2.6% have one here.
GSTO1 inh: counter-screen for RBBP9 inhibitors: inhibitors of human GSTO1; recombinant GSTO1, activity-based probe fluorescence polarization; 300,000 tested, 1.1% active; P78417; inhibition, % at 5.96 µM;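 active = inhibition above the campaign mean inhibition plus 3 SD, cut at about 35% in these data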;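 note: 0% = GSTO1-1 with DMSO and 100% = wells lacking GSTO1-1 enzyme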
TDP2 inh: blocks human TDP2 phosphodiesterase activity | inhibition, % at 12.8 µM | 370,000 tested, 0.34% active | O95551 | recombinant TDP2, T5PNP hydrolysis, p-nitrophenol absorbance 415 nm;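 active = inhibition above the mean of all tested compounds plus 3 SD, set per campaign, cut at about 25% in these data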;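 note: 0% = DMSO with enzyme and 100% = buffer with substrate but no TDP2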
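Assay system: recombinant human TDP2 / Reagent: T5PNP substrate at 5 mM, a TopII-DNA adduct mimic / Measured by: epi absorbance from released p-nitrophenol / Evaluation: % inhibition relative to enzyme-containing and enzyme-free wells / Control set: enzyme-free and DMSO wells / Replicates: each compound tested once, singlicate / Schedule: enzyme reaction with compound for 2 h at 37 °C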
PAD4 inh: PAD4 (human) enzyme inhibition | Q9UM07 | recombinant PAD4, RCA probe fluorescence polarization | inhibition, % at 6.36 µM | 330,000 tested, 0.41% active | AID 485272;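 active = percent inhibition above a cutoff equal to the mean of all tested compounds plus 3 SD, cut at about 15% in these data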;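 note: 0% = PAD4 with RCA probe and DMSO and 100% = probe without PAD4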
Target sequence (Q9UM07 whole entry, looked up): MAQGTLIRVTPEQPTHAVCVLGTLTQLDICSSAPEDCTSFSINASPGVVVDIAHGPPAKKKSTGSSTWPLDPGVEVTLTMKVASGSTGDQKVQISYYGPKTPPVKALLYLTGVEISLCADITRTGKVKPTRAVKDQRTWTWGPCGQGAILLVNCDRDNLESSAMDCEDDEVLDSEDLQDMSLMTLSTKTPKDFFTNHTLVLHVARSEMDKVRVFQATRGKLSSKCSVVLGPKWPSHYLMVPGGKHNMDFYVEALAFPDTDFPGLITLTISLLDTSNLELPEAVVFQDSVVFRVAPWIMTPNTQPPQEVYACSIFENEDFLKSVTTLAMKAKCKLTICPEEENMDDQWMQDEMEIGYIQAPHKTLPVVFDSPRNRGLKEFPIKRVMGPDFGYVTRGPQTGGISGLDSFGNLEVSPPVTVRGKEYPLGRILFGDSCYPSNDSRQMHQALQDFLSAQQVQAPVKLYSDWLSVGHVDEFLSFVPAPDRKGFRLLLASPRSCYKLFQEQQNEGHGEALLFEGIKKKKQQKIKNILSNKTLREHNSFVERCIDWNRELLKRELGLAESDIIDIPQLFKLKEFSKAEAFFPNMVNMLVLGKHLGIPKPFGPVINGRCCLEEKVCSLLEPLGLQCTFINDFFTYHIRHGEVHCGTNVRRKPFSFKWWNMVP
Apaf-1 inh: inhibitors of human Apaf-1 apoptosome. reconstituted apoptosome caspase-3 activity, DEVD-Rh110 fluorescence. 330,000 tested, 0.71% active. AID 489030. O14727. inhibition, % at 20 µM; active = inhibition of at least 40% at 20 µM;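 note: plate controls were DMSO wells for no effect and DEVD-CHO caspase inhibitor wells for full effect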
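Material: reconstituted apoptosome with Apaf-1, cytochrome c, caspase-9, procaspase-3, dATP / Buffer or medium: pH 7.5 Hepes buffer with CHAPS, BSA, DTT / Also added: cytochrome c with DEVD-Rh110 / Schedule: compound with Apaf-1, dATP, procaspase-3 30 min, then 50 min reaction, room temperature / Technique: rhodamine 110 fluorescence at Ex 480/Em 540 nm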
PRMT1 inh: inhibitors of human PRMT1. recombinant PRMT1, activity-based probe fluorescence polarization. 370,000 tested, 1.3% active. inhibition, % at 2.79 µM;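 active = inhibition above about 21% made by adding two undisclosed values, limit read from the data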
The depositor's hits bear a star; . = no result shown.

SMILES	GSTO1 inh	TDP2 inh	PAD4 inh	Apaf-1 inh	PRMT1 inh
O=C(Nc1cccc(F)c1)/C(=C\c1ccco1)NC(=O)c1cccs1	1	0	-4	18	23*
CC(C)(C)c1ccc(S(=O)(=O)NCC(=O)N2CCN(Cc3ccccc3)CC2)cc1	3	8	-2	28	0
CC(=O)c1cccc(S(=O)(=O)NC2CC2)c1	1	-7	0	-1	23*
CC1CCC(NC(=O)COC(=O)CSc2ccc(C(N)=O)cc2[N+](=O)[O-])CC1 (stereo unspecified)	3	8	-3	7	14
COc1cc(N)c2ncccc2c1Cl	.	47*	.	.	8
CN(C)CCCNC(=O)C(=O)NCC1OCCN1S(=O)(=O)c1cccs1 (stereo unspecified)	-3	1	-6	64*	-2
O=C(CNC(=O)c1cccc(-n2cccc2)c1)Nc1ccccc1Br	.	1	.	.	3
CC(C)(C)n1nnnc1C(c1cc2ccccc2o1)N1CCN(C(=O)OCc2ccccc2)CC1 (stereo unspecified)	.	2	.	.	3
C[C@@H]1CN([C@H](C)CO)C(=O)Cc2cc(NS(=O)(=O)c3ccc(F)cc3)ccc2O[C@H]1CN(C)Cc1ccc(C(=O)O)cc1	.	-3	6	9	-1
CCC(C)NC(=O)[C@@H]1CSC2c3ccccc3C(=O)N21 (stereo partly specified)	5	-9	0	-4	21*
COc1ccc(C2=C(N)c3ccccc3C2=O)cc1	-1	.	-4	-3	.
CCOC(=O)[C@]12CCC=C1N(Cc1ccc3c(c1)OCO3)C(=O)[C@H](CC(=O)NCCC(C)C)C2	.	-12	.	.	-2
CC(C)N=c1scc(-c2ccco2)n1/N=C/c1ccc(O)c(O)c1	27	-9	-1	-9	8
C=CCSC1=C(C#N)C(c2ccccc2OCC)CC(=O)N1 (stereo unspecified)	-3	2	-6	9	22*
Cc1ccc(-c2nn3c(C)nnc3c3ccccc23)cc1S(=O)(=O)NCCO	6	-17	1	20	1
COc1ccccc1/C=N/Nc1cc(C)nc2ccc(C)cc12	-1	-5	6	22	0
Cc1ccc(Cn2ccsc2=NC(=O)CCl)cc1	84*	-5	3	4	2
CN(Cc1ccccc1)C(=O)OCc1cn(Cc2cc(F)cc(F)c2)nn1	.	4	.	.	7
CN(C)C(=O)CN1CCN(C(=O)CCl)CC1	61*	19	-5	-10	0
Cc1cc(NC(=O)CCN2C(=O)c3ccccc3C2=O)no1	-1	-1	-8	-6	1
O=C(COC(=O)c1ccccc1C(=O)N1CCN(c2ccccc2)CC1)Nc1ccccc1	6	-23	-2	2	22*
CNC[C@H](CC1CCCCC1)NC[C@H](Cc1ccccc1)NCCC12CC3CC(CC(C3)C1)C2	-5	-1	-5	74*	1
Cc1ccc(S(=O)(=O)NN2C(=O)/C(=C/c3ccc(C(=O)O)cc3)SC2=S)cc1	-5	23	1	4	22*
COc1ccc(NC(=O)C2(C)Cc3c(-c4ccc(NC(C)=O)cc4)ccnc3O2)cc1OC (stereo unspecified)	.	-1	.	.	-2
CC(c1ccco1)N(C(=O)c1ccccc1NS(=O)(=O)c1ccc(Cl)c([N+](=O)[O-])c1)c1ccccn1 (stereo unspecified)	54*	9	-2	11	1
SMILES	GSTO1 inh	TDP2 inh	PAD4 inh	Apaf-1 inh	PRMT1 inh
O=[N+]([O-])c1ccc2nc(NCCCO)nc(-c3ccccc3)c2c1	-1	-9	-4	12	18
CC1(C)Oc2cc(N)c([N+](=O)[O-])cc2O1	12	5	-11	-3	15
COc1ccccc1-n1c(=S)[nH]c2c(sc(=S)n2-c2ccccc2)c1=O	-4	-1	-1	4	83*
CC(C)(C)N(NS(=O)(=O)c1ccc(F)cc1)c1ccccc1	-6	-4	-6	-2	22*
Oc1c(C=NCc2ccncc2)sc2ccccc12	4	0	16*	3	63*
CCCC(=O)Nc1ccc(C(=O)NNC(=S)NC(=O)c2cccs2)cc1	-4	0	-3	-10	0
Cc1cccc(C)c1N1C(=O)c2ccccc2NC(=O)C1C(=O)NCCc1ccccc1F (stereo unspecified)	.	0	.	.	-7
CCCCN(C)c1c(C)nc2ccc(C(=O)NCc3ccc4c(c3)OCO4)cn12	.	-2	.	.	3
CCc1cccc(NC(=S)Nc2cccc3ccccc23)c1	-4	-6	-4	79*	2
CN(C)CCSc1nc(O)c(-c2ccccc2)c(=O)n1-c1ccccc1	12	-8	0	-2	20
Cc1ccc(NC(=O)CN2C(=O)N/C(=C/c3cccn3-c3ccc(C(=O)O)cc3)C2=O)cc1	37*	16	5	.	30*
CC(C)(C)N1C(=O)c2ccccc2NC(=O)C1C(=O)NCCc1ccccc1F (stereo unspecified)	.	4	.	.	6
Nc1nc(=S)c2ncn(C3OC(CO)C(O)C3O)c2[nH]1 (stereo unspecified)	13	13	0	.	23*
COC(=O)[C@]12C[C@H](CC(=O)NCc3ccc(C)o3)C(=O)N(Cc3ccccc3)C1=C[C@H](C1CCCC1)O[C@@H]2C	.	-22	.	.	22*
COc1cccc(C(=O)NN2C(=O)C3C4C=CC(O4)C3C2=O)c1 (stereo unspecified)	-7	4	-2	9	23*
COc1ccc(NC(=S)NNc2ccc(C(=O)O)cc2)cc1	-15	15	-4	3	21*
C=CCN1[C@H](C#N)[C@@H](c2ccc(C#Cc3ccccc3OC)cc2)[C@H]1CO	.	16	.	.	2
Cc1ccc(C(=O)NCCc2sc(C)nc2C)cc1	0	1	-4	1	23*
Cc1ccc(C(=O)NC(=S)NNC(=O)CC#N)cc1	35*	8	4	-1	4
CC1CCN(c2ccc(C(=O)O)cc2NS(=O)(=O)c2ccc(Cl)s2)CC1	.	4	.	.	4
C/C(CCC(=O)O)=N/Nc1ccc([N+](=O)[O-])cc1[N+](=O)[O-]	38*	1	-10	9	5
O=C(Nc1ccccc1C(F)(F)F)NC1(C(=O)N2CCOCC2)CCCCC1	.	3	.	.	23*
CN(Cc1ccco1)S(=O)(=O)c1ccc2c(c1)CCN2C(=O)CC(C)(C)C	.	-6	.	.	0
CCN(CC)CCNC(=O)c1ccc2c(c1NCCO)C(=O)c1ccccc1C2=O	25	16	-11	54*	3
CC(NC(=O)CCl)c1ccc(Cl)c(Cl)c1 (stereo unspecified)	96*	-3	-3	3	0
